The target of this experiment is T1, Inhibitor of nuclear factor kappa-B kinase subunit beta (Homo sapiens, UniProt O14920).
T1 sequence (O14920 whole entry): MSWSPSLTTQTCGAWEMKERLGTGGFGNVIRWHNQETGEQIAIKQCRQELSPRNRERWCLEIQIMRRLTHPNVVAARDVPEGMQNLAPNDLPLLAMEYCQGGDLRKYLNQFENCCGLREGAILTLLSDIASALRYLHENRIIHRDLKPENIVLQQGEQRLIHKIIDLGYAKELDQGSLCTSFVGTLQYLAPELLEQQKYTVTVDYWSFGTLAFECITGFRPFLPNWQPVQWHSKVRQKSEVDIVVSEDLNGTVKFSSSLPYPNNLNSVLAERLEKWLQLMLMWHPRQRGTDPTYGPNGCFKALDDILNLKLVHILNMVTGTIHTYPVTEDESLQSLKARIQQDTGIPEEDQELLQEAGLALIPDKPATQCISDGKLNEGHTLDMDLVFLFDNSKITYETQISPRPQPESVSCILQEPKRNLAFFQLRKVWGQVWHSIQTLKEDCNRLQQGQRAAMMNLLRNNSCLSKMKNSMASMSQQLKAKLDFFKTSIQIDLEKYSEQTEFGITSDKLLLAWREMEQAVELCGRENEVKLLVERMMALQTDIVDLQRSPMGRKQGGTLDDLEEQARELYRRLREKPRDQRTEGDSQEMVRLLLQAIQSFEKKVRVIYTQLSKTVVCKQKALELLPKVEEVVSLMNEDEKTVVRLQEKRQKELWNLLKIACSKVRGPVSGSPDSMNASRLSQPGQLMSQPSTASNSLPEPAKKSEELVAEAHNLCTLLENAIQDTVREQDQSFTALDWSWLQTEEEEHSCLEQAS
The experiment can be described thus: Inhibition of FLAG-tagged human recombinant IKKbeta phosphorylation expressed in baculovirus infected insect Sf9 cells after 1 hr by luminescence assay. Put shortly: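 Reaction run 1 h at room temperature in 25 mmol/l HEPES pH 7.5, 10 mmol/l Mg acetate, DTT, 0.01% BSA and 0.01% Tween20, with 500 nmol ATP and GST-IκBα substrate. Kinase-Glo added, 10 min, luminescence from remaining ATP measured.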

With `C/C=C(\C)C(=O)O[C@@H]1CC(C)(C)C[C@H]2C3=CC[C@@H]4[C@@]5(C)CC[C@H](OC(=O)/C=C/c6ccccc6)C(C)(C)[C@@H]5CC[C@@]4(C)[C@]3(C)CC[C@@]12C(=O)O`, the IC50 is 1.2 µM. Take `C/C=C(\C)C(=O)O[C@@H]1CC(C)(C)C[C@H]2C3=CC[C@@H]4[C@@]5(C)CC[C@H](O)C(C)(C)[C@@H]5CC[C@@]4(C)[C@]3(C)CC[C@@]12C(=O)O`: the IC50 is 2.62 µM. Take `CC(C)=CC(=O)O[C@@H]1CC(C)(C)C[C@H]2C3=CC[C@@H]4[C@@]5(C)CC[C@H](OC(=O)/C=C/c6ccccc6)C(C)(C)[C@@H]5CC[C@@]4(C)[C@]3(C)CC[C@@]12C(=O)O`: the IC50 is 0.94 µM.

One may read the IC50 as the concentration that inhibits the measured activity by half.

The record behind these values is BindingDB's records for doi:10.1016/j.ejmech.2013.12.052 (Jaypee University of Information Technology, 2014).
